For 44 compounds, cytotoxicity results are on record in ChEMBL document CHEMBL4513216, “Probing the Open Global Health Chemical Diversity Library for Multistage-Active Starting Points for Next-Generation Antimalarials” (ACS Infect Dis, 2020).

SMILES strings stand for the structures.

The data set in a line: Toxicity liver stage against HepG2, at 10uM. The note with it: human, HepG2-A16-CD81EGFP cells; read-out: INHIBITION
Details: test concentration 10 uM, cell line HepG2-A16-CD81EGFP. The class given is cell-based. A digest of the protocol: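 Uninfected HepG2-A16-CD81EGFP cells, 3 × 10^3 per well, 1536-well, plated on prespotted compound at 10 μM final, parasite-free screening media added to match infected plates; puromycin 10 μM positive, DMSO 0.5% negative; run in parallel with 48 h PbLuc assay at 37 °C, 5% CO2; viability by CellTiter-Glo luminescence, normalized to controls.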
Regarding `CCn1cc(NC(=O)CN2CCC(Oc3ccc(F)cc3)CC2)c(C)n1`, the cytotoxicity at 10 µM was 9.25%. As to `Cc1noc(C)c1CCC(=O)N1CCCN(Cc2cscn2)CC1`, the cytotoxicity at 10 µM is -4.51%. Under `COc1ccccc1CC(=O)NS(=O)(=O)c1ccc(C(N)=O)cc1` stands -5.2%; under `Cc1nc(CCNC(=O)C2CC(=O)N(C(C)C)C2)sc1C` (centres undefined), -14%; under `CCOc1cccnc1C(=O)N1CCCN(c2nc(C)cs2)CC1`, 5.6%.

Take `CS(=O)(=O)N1CC[C@]2(C[C@@H](Oc3ccccn3)CO2)C1`: the cytotoxicity at 10 µM was -144%.

For the compound `CC(Cn1ccnc1)NCc1n[nH]c2c1CCC2` (centres undefined), the cytotoxicity at 10 µM was determined as 6.07%. In the case of `O=C(c1cccnc1-n1cncn1)N1CCN(C2CCCC2)CC1`, the cytotoxicity at 10 µM was found to be 8.7%. As for `CN(C)C(=O)c1cccc(NC(=O)N2CCCC(C(F)(F)F)C2)c1` (centres undefined), the figure is 6.37%; as for `CC(C)N1CCOC(CC(=O)N2CCCN(Cc3ccncc3)CC2)C1` (centres undefined), -7.49%; as for `CCCn1ncc(CN2CCCCC2CCCOC)c1C` (centres undefined), -15.2%.

As for `CS(=O)(=O)CCNC(=O)c1ccc(-c2ccco2)[nH]c1=O`, the cytotoxicity at 10 µM was -22.8%.

Consider `CCn1cnnc1C1CCN(C(=O)c2cnc3ccccc3n2)CC1`, for which the cytotoxicity at 10 µM is -8.59%. As for `CCNC(=O)CN1CCSC2(CCCCC2)C1`, the figure is -2.64%; as for `Cc1cc(F)c(C(C(=O)O)N2CCN(Cc3ccccn3)CC2)cc1Cl` (centres undefined), 4.2%; as for `CN(Cc1cnn(C)c1)C(=O)CN1CCCC(Cn2cncn2)C1` (centres undefined), -0.808%.

Regarding `O=C(NCCCOCC1CC1)Nc1cccnc1N1CCOCC1`, the cytotoxicity at 10 µM is 5.55%.

As to `c1ccc(OCCN2CCCC(c3noc(C4CC4)n3)C2)cc1` (centres undefined), the cytotoxicity at 10 µM came to 2.58%. Under `CN(Cc1nc2ccccc2n1C)CC1CCCN1c1cccnn1` (centres undefined) stands -4.41%.

In the case of `O=c1[nH]nc(CNc2cncc(Br)c2)[nH]1`, the cytotoxicity at 10 µM is -1.23%. As for `c1cncc(CN2CCC(NCCc3ccc4c(c3)CCO4)CC2)c1`, the figure is 5.41%.

Take `O=C(c1ccccc1)N1CCCC(Nc2ccc(F)cc2)C1` (centres undefined): the cytotoxicity at 10 µM was -3.09%. As for `Cc1cnc(CC2COCCN(C(=O)c3cncnc3)C2)cn1` (centres undefined), the figure is 0.187%. Under `COc1c(C)cnc(CN2CCOC(Cn3cc(C)cn3)C2)c1C` (centres undefined) stands -14.7%. As for `c1nc(N2CCCC2Cn2cncn2)c2ccsc2n1` (centres undefined), the figure is 14.1%; as for `COCCN(C)C[C@@H]1CCC[C@@H]2CN(c3ncccn3)C[C@@H]21`, 4.79%. For the compound `CC(CO)NC(=O)Nc1ccc(COC2CCCC2)cc1` (centres undefined), the cytotoxicity at 10 µM is -7.41%. Under `CCN(Cc1ccncc1)Cc1cn(-c2ccccc2)nn1` stands -49.8%; under `Cc1ccc(CNC2CCCc3c2cnn3Cc2ccccc2)s1` (centres undefined), 0.338%.

Regarding `Cc1[nH]c2ccc(CNc3cc(C(=O)NC(C)C)ccn3)cc2c1C`, the cytotoxicity at 10 µM worked out at 16.2%.

In the case of `CNC(=O)C1(C)CN(c2nc(C)cc(C)n2)CCO1` (centres undefined), the cytotoxicity at 10 µM was 7.92%. Take `CC(C)CCN1C[C@@H]2C[C@H](C(=O)N3CCCC3)[C@H](C1)O2`: the cytotoxicity at 10 µM is 4.82%. As for `CC(C)C1CN(Cc2nccn2C)CCC(=O)N1CC1CC1` (centres undefined), the figure is -13.7%. Under `CCS(=O)(=O)Nc1ccc2c(c1)OCC(C)(C)C(=O)N2C` stands -17.2%; under `CC[C@@]1(O)CCN(C(=O)CN(C)Cc2ccc(F)cc2)C[C@H]1O`, 3.38%; under `Cc1cc(C2CCCN2Cc2nc3ccccc3o2)on1` (centres undefined), -17%.

For the compound `CCCNC(=O)Nc1ccn(CCCOC)n1`, the cytotoxicity at 10 µM was -2.11%. Under `CC(NC(=O)CCCc1nc(C(C)(C)C)no1)c1nnc2n1CCC2` (centres undefined) stands -0.527%. Regarding `CN(CC(=O)N(C)C1CCCCC1)C1CCc2ccccc21` (centres undefined), the cytotoxicity at 10 µM is -7.44%. For the compound `Cc1nc(O)c2nnn(C[C@H]3CCCN3C(=O)C(C)(C)C)c2n1`, the cytotoxicity at 10 µM was 3.25%. Under `COCCc1noc(CN2CCCC2c2noc(C(C)C)n2)n1` (centres undefined) stands -11.5%; under `Cc1n[nH]c(C)c1NC(=O)CN1CCOC(Cn2cccn2)C1` (centres undefined), -2.82%; under `CC(C)c1noc(CCC(=O)Nc2cc(C(F)(F)F)c[nH]c2=O)n1`, -0.387%. Under `Cc1noc(CCCNC(=O)CNC(=O)c2cc3ccccc3[nH]2)n1` stands 4.81%.
